An excerpt weighted towards active compounds, which were near 4.1% of everything screened.
NF-kB neuron act = raises NF-kB expression in human neuronal cells. NF-kB reporter expression; hits give high values. fold change at 12.5 µM. 1.6% of 190,000 active. AID 1239; in the data active means fold change above about 3.3
APP 5'UTR act = APP 5'UTR luciferase reporter activation; 1% of 190,000 active; SH-SY5Y APP 5'UTR luciferase reporter, luminescence; zero percent = DMSO vehicle wells; activation, % at 2 µM; AID 1276;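 active means activation above a set limit, based on mean plus 3 SD of controls, cut at about 140% in these data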
FLuc act counter = firefly luciferase counter-screen for stimulation assays; ATPlite luciferase biochemical, luminescence, 10 min; 0 = ATP-free wells, 1 = DMSO control; activation factor at 10 µM; 200,000 tested, under 10 active; AID 1027;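 active means luciferase activation factor, scaled between plate controls, of at least 2 with compound at 10 µM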
Target sequence (P08659 whole entry, looked up): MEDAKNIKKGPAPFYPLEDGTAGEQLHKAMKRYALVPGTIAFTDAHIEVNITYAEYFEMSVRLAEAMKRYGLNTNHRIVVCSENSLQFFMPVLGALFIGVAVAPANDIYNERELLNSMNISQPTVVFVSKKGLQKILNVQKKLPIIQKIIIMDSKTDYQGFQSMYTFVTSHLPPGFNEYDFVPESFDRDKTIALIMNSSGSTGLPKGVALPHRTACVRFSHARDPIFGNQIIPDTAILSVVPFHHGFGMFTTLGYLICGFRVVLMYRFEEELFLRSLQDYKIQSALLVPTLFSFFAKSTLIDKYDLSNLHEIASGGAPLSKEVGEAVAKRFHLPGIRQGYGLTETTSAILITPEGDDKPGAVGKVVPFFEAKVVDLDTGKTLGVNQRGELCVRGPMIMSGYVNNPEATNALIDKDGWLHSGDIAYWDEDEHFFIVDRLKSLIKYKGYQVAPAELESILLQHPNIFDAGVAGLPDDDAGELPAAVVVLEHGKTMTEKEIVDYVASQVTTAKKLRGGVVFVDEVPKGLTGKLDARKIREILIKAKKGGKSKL
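Assay system – cell-free luciferase reagent · Medium – PBS-based ATP solution · Dosing – test compounds dosed from 2 mM stocks in 100% DMSO · Timing – 10 min, room temperature · Technique – light output (luminescence) · Measure – luminescence gain marking luciferase activators · Controls – No-ATP low control, compound-free enzyme-plus-ATP high control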
FLuc inhib CS = counter-screen for luciferase assay inhibitors: firefly luciferase inhibition | inhibition, % at 10 µM | 1.5% of 200,000 active | AID 1006 | P08659 | ATPLite firefly luciferase biochemical luminescence, 10 min;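 active means inhibition above about 50% when tested at 10 µM, limit read from the data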
STAT1 act = increases IFN-gamma driven STAT1 reporter signal; NIH 3T3 STAT1-luciferase reporter, luminescence; 100% = IFN-gamma alone, no compound; activation (% of control), % at 5.5 µM; 2.6% of 200,000 active;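 active means activation above the screen-wide mean activation plus 3 SD, cut at about 130% in these data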;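 further: raw ratio to IFN-gamma control signal so 100% means no change and 0% no light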
The depositor's hits bear a star.

What do the screens show for `O=C(COC(=O)c1n[nH]c(=O)c2ccccc12)c1ccc(Br)cc1`?
NF-kB neuron act: 1.1; APP 5'UTR act: -30; FLuc act counter: 0.9; FLuc inhib CS: 11; STAT1 act: 99

How did N/C(=N\OC(=O)c1ccc(Cl)cc1)c1ccccn1 do in these assays?
NF-kB neuron act: 3.5*; APP 5'UTR act: 185*; FLuc act counter: 0; FLuc inhib CS: 97*; STAT1 act: 97

Results for COc1ccc(C(=O)Nc2ccc3c(c2)nc2n3CCSC2)cc1 ?
NF-kB neuron act: 0.95; APP 5'UTR act: 82; FLuc act counter: 0.3; FLuc inhib CS: 66*; STAT1 act: 125

Results for COc1cc(-c2nc(-c3cccnc3)no2)cc(OC)c1OC ?
NF-kB neuron act: 1.2; APP 5'UTR act: 0; FLuc act counter: 1; FLuc inhib CS: 2; STAT1 act: 101

What do the screens show for `Cc1ccc(Nc2nnc(SCC(=O)Nc3cccnc3Cl)s2)cc1C`?
NF-kB neuron act: 1.1; APP 5'UTR act: 12; FLuc act counter: 0.4; FLuc inhib CS: 63*; STAT1 act: 91

What do the screens show for `O=C(Nc1ccc2c(c1)OCO2)c1ccncc1`?
NF-kB neuron act: 1.5; APP 5'UTR act: 11; FLuc act counter: 1; FLuc inhib CS: 1; STAT1 act: 106

How did CN1C(CC(=O)c2ccccc2)CCCC1CC(O)c1ccccc1 (stereo not drawn) do in these assays?
NF-kB neuron act: 1.3; APP 5'UTR act: 3; FLuc act counter: 1; FLuc inhib CS: -4; STAT1 act: 103

How did O=C(Nc1ccc2c(c1)OCCO2)c1c(F)c(F)c(F)c(F)c1F do in these assays?
NF-kB neuron act: 1; FLuc act counter: 1; FLuc inhib CS: -4; STAT1 act: 99

How did CCOC(=O)c1ccc(NC(=O)c2ccccc2[N+](=O)[O-])cc1 do in these assays?
NF-kB neuron act: 1.6; APP 5'UTR act: 15; FLuc act counter: 0.9; FLuc inhib CS: 8; STAT1 act: 117

How did CCOc1cc(/C=N/NC(N)=S)cc(Br)c1OCc1ccccc1C do in these assays?
NF-kB neuron act: 1.1; APP 5'UTR act: 19; FLuc act counter: 1; FLuc inhib CS: 2; STAT1 act: 105

What do the screens show for `Cc1cc(C)nc(NS(=O)(=O)c2ccc(N/C=C/C(=O)c3ccc(Cl)c(Cl)c3)cc2)n1`?
NF-kB neuron act: 1.2; APP 5'UTR act: -4; FLuc act counter: 1.1; FLuc inhib CS: -6; STAT1 act: 105

Results for Clc1ccc(OCc2nc3ccccc3[nH]2)cc1 ?
APP 5'UTR act: 184*; FLuc act counter: 0.3; FLuc inhib CS: 70*; STAT1 act: 144*

How did C=CCOc1c(Br)cc(CNn2nnnc2N)cc1OCC do in these assays?
NF-kB neuron act: 1.1; APP 5'UTR act: -8; FLuc act counter: 1.1; FLuc inhib CS: -10; STAT1 act: 98

How did Cc1ccccc1C(=O)NC(=S)Nc1ccccc1C(F)(F)F do in these assays?
NF-kB neuron act: 1.4; APP 5'UTR act: 6; FLuc act counter: 0.3; FLuc inhib CS: 71*; STAT1 act: 109

Results for O=C(OC1CCCCC1)c1ccc(NC(=O)C2CCCCC2)cc1 ?
NF-kB neuron act: 0.81; APP 5'UTR act: -2; FLuc act counter: 1; FLuc inhib CS: -4; STAT1 act: 102

Results for O=S(=O)(Nc1cc(Sc2cccc3cccnc23)c(O)c2ccccc12)c1ccc(F)cc1 ?
NF-kB neuron act: 0.27; APP 5'UTR act: -78; FLuc act counter: 1; FLuc inhib CS: -5; STAT1 act: 141*

Results for COC(=O)c1c(SCc2ccc(C#N)cc2)nc(=O)[nH]c1C ?
NF-kB neuron act: 0.95; APP 5'UTR act: 1; FLuc act counter: 1; FLuc inhib CS: 0; STAT1 act: 100

Results for N#C/C=C(/N)N1CCN(c2ccc(Cl)c(Cl)c2)CC1 ?
NF-kB neuron act: 0.82; APP 5'UTR act: -8; FLuc act counter: 1; FLuc inhib CS: -2; STAT1 act: 95

What do the screens show for `Cc1ccsc1C(=O)OCc1csc(-c2ccccc2)n1`?
NF-kB neuron act: 9.4*; APP 5'UTR act: 195*; FLuc act counter: 0.5; FLuc inhib CS: 48; STAT1 act: 99

What do the screens show for `CCCCC(=O)OCC(=O)c1ccc(OCC)cc1`?
NF-kB neuron act: 1.3; APP 5'UTR act: 34; FLuc act counter: 0.5; FLuc inhib CS: 53*; STAT1 act: 95

Assay outcomes as filed in PubChem BioAssay.
